Key:
[1] = Cytotoxicity against human MCF12A cells after 48 hrs by SRB assay; type: cell-based, MCF-12A
How it was run: (§1)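 Cells grown in RPMI with 10% fetal calf serum at 37 °C, 5% CO2, replated 24 h before use, >90% trypan blue viability. DMSO stocks (1 mg/ml) diluted in medium; 48 h exposure at 37 °C, triplicate wells, concentrations up to 250 µM. Fixed with cold TCA, SRB stained, dye solubilized in 10 mM Tris pH 10.5, A570. Percent inhibition calculated versus untreated cells after subtracting cell-free blanks.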

[2] = tested on: CCRF-CEM; assay: Cytotoxicity against human CEM cells assessed as viable cells at 120 uM after 24 hrs by Annexin-V-FITC and porpidium iodide staining based flow cytometry; type: functional; conditions: read-out: Activity
How it was run: (§2)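 CEM cells at 10⁶/ml incubated 24 h at 37 °C with 120 µM agent from fresh DMSO stocks. Cells then washed in ice-cold PBS and taken into binding buffer (10 mM HEPES, 140 mM NaCl, 2.5 mM CaCl2). Annexin V-FITC and PI were added for 15 min in the dark at ambient temperature. Flow cytometry read 520/620 nm, gated on forward scatter to remove debris, counting 10,000 cells. Three experiments.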

[3] = tested on: CCRF-CEM; assay: Cytotoxicity against human CEM cells assessed as early apoptotic cells at 120 uM after 24 hrs by Annexin-V-FITC and porpidium iodide staining based flow cytometry; type: functional; how it was run: as §2
[4] = tested on: CCRF-CEM; assay: Antiproliferative activity against human CEM cells after 48 hrs by SRB assay; type: functional, cell-based; how it was run: as §1
[5] = tested on: CCRF-CEM; assay: Cytotoxicity against human CEM cells assessed as late apoptotic/necrotic cells at 120 uM after 24 hrs by Annexin-V-FITC and porpidium iodide staining based flow cytometry; type: functional; how it was run: as §2
[6] = tested on: MCF7; assay: Antiproliferative activity against human MCF7 cells after 48 hrs by SRB assay; type: functional, cell-based; how it was run: as §1
[7] = tested on: MCF7; assay: Antiproliferative activity against human MCF7 cells at 250 uM after 48 hrs by SRB assay; type: functional, cell-based; conditions: for inhibition at 250 µM: Homo sapiens, MCF7, 48 h; how it was run: as §1
[8] = Cytotoxicity against human MCF12A cells at 250 uM after 48 hrs by SRB assay; type: cell-based, MCF-12A; conditions: read-out: INH; how it was run: as §1
[9] = tested on: CCRF-CEM; assay: Antiproliferative activity against human CEM cells at 250 uM after 48 hrs by SRB assay; type: functional; how it was run: as §1
[10] = Homo sapiens, MCF-12A, 48 h, read-out: IC50
[11] = Homo sapiens, CCRF-CEM, 48 h, read-out: IC50
[12] = Homo sapiens, MCF7, 48 h, read-out: IC50

**Q.** For O=C1C=C[C@@H]2O[C@H](c3ccccc3)[C@@H](O)[C@@H]2O1 [ALTHOLACTONE], which IC50 [1, 10] is on record?
**A.** Its IC50 is 120 µM.

**Q.** What about the viability at 120 µM [2] of the same compound?
**A.** The viability at 120 µM was 19%.

**Q.** What about the Activity [3] of the same compound?
**A.** Its Activity is 33%.

**Q.** What about the IC50 [4, 11] of the same compound?
**A.** The IC50 was 19 µM.

**Q.** And the Activity [5]?
**A.** Its Activity is 19%.

**Q.** And the IC50 [6, 12]?
**A.** The IC50 was 124 µM.

**Q.** For COC(=O)C[C@H](O)[C@H]1O[C@@H](c2ccccc2)[C@H](O)[C@H]1O, which IC50 ([1]; mcf-12a) is on record?
**A.** The IC50 was “Not Active”.

**Q.** What about the inhibition at 250 µM [7] of the same compound?
**A.** Its inhibition at 250 µM is < 50%.

**Q.** And the IC50 ([4]; ccrf-cem)?
**A.** The IC50 was “Not Active”.

**Q.** And the cytotoxicity at 48 h, 250 µM [8]?
**A.** The cytotoxicity at 48 h, 250 µM was < 50%.

**Q.** And the inhibition at 250 µM [9]?
**A.** Its inhibition at 250 µM is < 50%.

**Q.** What about the IC50 ([6]; mcf7) of the same compound?
**A.** The IC50 was “Not Active”.

**Q.** Which results are given for COC(=O)C[C@H](O)[C@@H]1O[C@@H](c2ccccc2)[C@H](O)[C@@H]1O?
**A.** IC50 ([1]; mcf-12a): Not Active; inhibition at 250 µM [7]: < 50%; IC50 ([4]; ccrf-cem): Not Active; cytotoxicity at 48 h, 250 µM [8]: < 50%; inhibition at 250 µM [9]: < 50%; IC50 ([6]; mcf7): Not Active

**Q.** For O=C1C[C@@H](O)[C@@H]2O[C@H](c3ccccc3)[C@@H](O)[C@@H]2O1, which IC50 ([1]; mcf-12a) is on record?
**A.** The IC50 was “Not Active”.

**Q.** And the Inhibition ([7]; mcf7)?
**A.** The Inhibition was < 50%.

**Q.** What about the IC50 ([4]; ccrf-cem) of the same compound?
**A.** Its IC50 is “Not Active”.

**Q.** And the cytotoxicity at 48 h, 250 µM [8]?
**A.** The cytotoxicity at 48 h, 250 µM was < 50%.

**Q.** And the inhibition at 250 µM [9]?
**A.** Its inhibition at 250 µM is < 50%.

**Q.** And the IC50 ([6]; mcf7)?
**A.** The IC50 was “Not Active”.

**Q.** For COC(=O)C[C@H](O)[C@@H]1O[C@@H](c2ccccc2)[C@@H](O)[C@@H]1O, which IC50 ([1]; mcf-12a) is on record?
**A.** Its IC50 is “Not Active”.

**Q.** And the inhibition at 250 µM [7]?
**A.** The inhibition at 250 µM was < 50%.

**Q.** What about the IC50 ([4]; ccrf-cem) of the same compound?
**A.** The IC50 was “Not Active”.

**Q.** What about the cytotoxicity at 48 h, 250 µM [8] of the same compound?
**A.** The cytotoxicity at 48 h, 250 µM was < 50%.

**Q.** What about the inhibition at 250 µM [9] of the same compound?
**A.** The inhibition at 250 µM was < 50%.

**Q.** And the IC50 ([6]; mcf7)?
**A.** The IC50 was “Not Active”.

**Q.** With O=C1C=C[C@H]2O[C@@H](c3ccccc3)[C@H](O)[C@H]2O1 [ENT-ALTHOLACTONE] as the compound, how does the IC50 [1, 10] read?
**A.** The IC50 was 110 µM.

**Q.** What about the viability at 120 µM [2] of the same compound?
**A.** Its viability at 120 µM is 19%.

**Q.** What about the Activity [3] of the same compound?
**A.** The Activity was 10%.

**Q.** And the IC50 [4, 11]?
**A.** Its IC50 is 24 µM.

**Q.** What about the Activity [5] of the same compound?
**A.** The Activity was 40%.

**Q.** What about the IC50 [6, 12] of the same compound?
**A.** Its IC50 is 100 µM.

**Q.** What does the source list for COC(=O)C[C@@H](O)[C@@H]1O[C@H](c2ccccc2)[C@@H](O)[C@@H]1O (mixture of isomers)?
**A.** IC50 ([1]; mcf-12a): Not Active; inhibition at 250 µM [7]: < 50%; IC50 ([4]; ccrf-cem): Not Active; cytotoxicity at 48 h, 250 µM [8]: < 50%; inhibition at 250 µM [9]: < 50%; IC50 ([6]; mcf7): Not Active

Source: ChEMBL document CHEMBL1159063, “Apoptotic activities in closely related styryllactone stereoisomers toward human tumor cell lines: Investigation of synergism of styryllactone-induced apoptosis with TRAIL” (Bioorg Med Chem, 2010)
